This is an account of results in ChEMBL document CHEMBL5678802, “Small-molecule p21-activated kinase inhibitor PF-3758309 is a potent inhibitor of oncogenic signaling and tumor growth” (Proc Natl Acad Sci U S A, 2010).

Assay [1] has as its target Serine/threonine-protein kinase Chk2 (Homo sapiens, UniProt O96017). As to the kind of experiment: Inhibition of human CHK2 in presence of ATP.
The target of assay [2] is Tyrosine-protein kinase Fyn (Homo sapiens, UniProt P06241). In words: Inhibition of human FYN in presence of ATP.
Assay [3] concerns the target Protein kinase C theta type (Homo sapiens, UniProt Q04759). In words: Inhibition of human PKCtheta assessed as inhibition constant in presence of ATP.
The subject of a further assay is HCC4006. In words: Inhibition of anchorage independent cell growth in human HCC4006 cells incubated for 6 days by Alamar blue reagent based fluorescence plate reader analysis. The format is functional. The following applies: HCC4006, 144 h. In general terms: The colour change of resazurin is a common sign of viable cells or microbes.
For another assay, the system named is SW1990. As to the kind of experiment: Antiproliferative activity against human SW1990 cells assessed as inhibition of cell proliferation incubated for 3 days by CellTiter-Glo Luminescent Cell Viability Assay. The format is functional, cell-based. The following applies: SW1990, 72 h. In outline: (§1)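 Cells of each line were plated in 384-well plates on day 1 and exposed to compound from day 2 for 3 days. On day 5 all medium was aspirated. Viable cell number was read by CellTiter-Glo luminescence, which quantifies cellular ATP.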

For assay [4], the system named is HCT-116. As to the kind of experiment: Antitumor activity against human HCT-116 cells xenografted in nude mouse assessed as inhibition of [3H]FLT uptake at 25 mg/kg, po administered once a day for 1 day and measured after 2 hrs post [3H]FLT administration by scintillation counter analysis relative to control. The format is functional. The following applies: HCT-116, 24 h. In outline: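 HCT116 xenograft mice (tumors 300–350 mm3, n = 5 per group) received oral vehicle or compound, with harvests on days 2, 3 and 6. Isoflurane-anesthetized mice were given [3H]FLT (15 nCi/g, i.p.) 2 h before killing. Tumor and liver were weighed, solubilized and scintillation-counted. SUV = C/(ID/W), and uptake is reported as the tumor-to-liver SUV ratio.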

In another assay the test system is CFPAC-1. In words: Antiproliferative activity against human CFPAC-1 cells assessed as inhibition of cell proliferation incubated for 3 days by CellTiter-Glo Luminescent Cell Viability Assay. The format is functional, cell-based. The following applies: CFPAC-1, 72 h. An outline of the steps:
(§2)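 Cancer cell lines seeded in 384-well plates on day 1; compound added on day 2 and left for 3 days. On day 5 all medium was aspirated, and viable cells were quantified by CellTiter-Glo luminescence, which measures cellular ATP. Dose-dependent effects on proliferation were determined.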

The target in assay [5] is Tumour suppressor p53/oncoprotein Mdm2 (Homo sapiens, UniProt P04637+Q00987). In words: Inhibition of YFP/YFP variant coding sequence fused p53/Mdm2 (unknown origin) expressed in HEK293 cells incubated for 8 to 24 hrs by fluorescence based analysis. The format is cell-based.
In assay [6] the target is Serine/threonine-protein kinase D1 (Homo sapiens) (UniProt Q15139). In words: Inhibition of human PKCmu in presence of ATP relative to control. The following applies: concentration not given here.
The subject of another assay is PaTu 8988t. As to the kind of experiment: Antiproliferative activity against human PaTu 8988t cells assessed as inhibition of cell proliferation incubated for 3 days by CellTiter-Glo Luminescent cell viability assay. The format is functional, cell-based. The following applies: 72 h. An outline of the steps:
as §1
Background: ATP-based viability assays read luminescence as a measure of living cells.

The test system of the next assay is MDA-MB-453. As to the kind of experiment: Antiproliferative activity against human MDA-MB-453 cells assessed as inhibition of cell proliferation incubated for 3 days by CellTiter-Glo Luminescent Cell Viability Assay. The format is functional, cell-based. The following applies: MDA-MB-453, 72 h. An outline of the steps: as §2
Assay [7] concerns the target Ribosomal protein S6 kinase alpha-2 (Homo sapiens, UniProt Q15349). As to the kind of experiment: Inhibition of human RSK3 assessed as inhibition constant in presence of ATP.
Assay [8] has as its target Proto-oncogene tyrosine-protein kinase Src (Homo sapiens, UniProt P12931). As to the kind of experiment: Inhibition of human SRC in presence of ATP relative to control. The following applies: concentration not given here.
Assay [9] concerns HCT-116. As to the kind of experiment: Antitumor activity against human HCT-116 cells xenografted in nude mouse assessed as tumor growth inhibition at 15 mg/kg, po administered twice daily for 9 to 18 days relative to control. The format is functional. The following applies: time 9-18 day, read-out: TGI. (In general: A xenograft is tissue or cells of one species grown in another, often human tumour cells in immunodeficient mice.)

Assay [10] deals with Ribosomal protein S6 kinase alpha-1 (Homo sapiens, UniProt Q15418). As to the kind of experiment: Inhibition of human RSK1 assessed as inhibition constant in presence of ATP.
Assay [11] concerns the target T1, Tyrosine-protein kinase Fgr (Homo sapiens, UniProt P09769). In words: Inhibition of human FGR in presence of ATP.
In another assay the test system is A549. In words: Antitumor activity against human A549 cells xenografted in nude mouse assessed as tumor growth inhibition at 10 mg/kg, po administered once daily for 9 to 18 days relative to control. The format is functional. The following applies: time 9-18 day, read-out: TGI. An outline of the steps:
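Tumor cells were implanted s.c. into the right flank of female nu/nu nude mice aged 6–8 weeks. Animals were randomized into treatment groups once tumors were established (example: day 8 postimplant, about 170 mm3, animals >22 g). Compound in 0.5% methylcellulose was given by oral gavage. Tumors were measured with calipers two to three times per week.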

The target in assay [12] is T1, Tyrosine-protein kinase Fgr. In words: Inhibition of human FGR assessed as inhibition constant in presence of ATP.
Assay [13] has as its target T2, Receptor-type tyrosine-protein kinase FLT3 (Homo sapiens, UniProt P36888).
T2 sequence (P36888 whole entry): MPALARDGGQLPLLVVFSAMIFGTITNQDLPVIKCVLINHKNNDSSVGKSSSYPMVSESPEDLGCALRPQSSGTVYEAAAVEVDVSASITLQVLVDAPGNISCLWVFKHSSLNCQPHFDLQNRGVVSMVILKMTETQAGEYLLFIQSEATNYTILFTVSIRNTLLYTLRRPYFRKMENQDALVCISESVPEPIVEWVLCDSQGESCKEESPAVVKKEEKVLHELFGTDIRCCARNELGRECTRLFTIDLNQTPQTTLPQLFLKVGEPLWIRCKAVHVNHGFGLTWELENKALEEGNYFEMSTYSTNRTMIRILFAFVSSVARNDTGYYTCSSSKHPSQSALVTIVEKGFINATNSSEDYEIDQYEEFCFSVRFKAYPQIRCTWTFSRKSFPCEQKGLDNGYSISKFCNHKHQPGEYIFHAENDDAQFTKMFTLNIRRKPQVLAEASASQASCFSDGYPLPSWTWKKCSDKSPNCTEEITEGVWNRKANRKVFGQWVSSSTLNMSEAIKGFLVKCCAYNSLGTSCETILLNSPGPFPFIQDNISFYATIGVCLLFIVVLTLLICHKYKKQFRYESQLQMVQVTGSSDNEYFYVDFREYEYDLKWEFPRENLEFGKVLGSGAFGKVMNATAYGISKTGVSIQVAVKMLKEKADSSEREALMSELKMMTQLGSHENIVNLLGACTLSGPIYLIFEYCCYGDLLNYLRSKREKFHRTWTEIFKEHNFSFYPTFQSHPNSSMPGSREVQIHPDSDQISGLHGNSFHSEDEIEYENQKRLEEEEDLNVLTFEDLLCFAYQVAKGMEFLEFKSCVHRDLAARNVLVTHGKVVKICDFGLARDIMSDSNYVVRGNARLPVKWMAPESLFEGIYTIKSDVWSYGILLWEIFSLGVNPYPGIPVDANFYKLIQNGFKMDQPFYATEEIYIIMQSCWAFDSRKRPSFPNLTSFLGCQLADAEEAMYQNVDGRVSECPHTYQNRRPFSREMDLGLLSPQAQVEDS
In words: Inhibition of human FLT3 in presence of ATP by cellular assay.

Assay [14] has as its target Protein kinase C beta type (Homo sapiens, UniProt P05771). In words: Inhibition of human PKCbeta1 assessed as inhibition constant in presence of ATP.

T1 sequence (P09769 whole entry): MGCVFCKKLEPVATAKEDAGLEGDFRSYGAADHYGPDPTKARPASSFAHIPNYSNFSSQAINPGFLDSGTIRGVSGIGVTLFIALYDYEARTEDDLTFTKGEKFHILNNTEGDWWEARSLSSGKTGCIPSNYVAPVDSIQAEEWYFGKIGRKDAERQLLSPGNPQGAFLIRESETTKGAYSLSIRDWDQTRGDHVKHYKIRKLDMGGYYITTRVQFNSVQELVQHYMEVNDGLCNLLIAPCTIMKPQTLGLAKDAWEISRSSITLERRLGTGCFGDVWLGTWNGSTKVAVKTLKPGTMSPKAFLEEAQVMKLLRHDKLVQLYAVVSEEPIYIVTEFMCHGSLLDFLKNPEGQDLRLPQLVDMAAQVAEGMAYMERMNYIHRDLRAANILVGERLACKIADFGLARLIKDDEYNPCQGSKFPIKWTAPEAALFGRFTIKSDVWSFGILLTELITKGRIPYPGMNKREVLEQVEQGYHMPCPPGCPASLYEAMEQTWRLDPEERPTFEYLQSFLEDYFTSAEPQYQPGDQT
Chain of Serine/threonine-protein kinase D1 (Homo sapiens) (Q15139 whole entry): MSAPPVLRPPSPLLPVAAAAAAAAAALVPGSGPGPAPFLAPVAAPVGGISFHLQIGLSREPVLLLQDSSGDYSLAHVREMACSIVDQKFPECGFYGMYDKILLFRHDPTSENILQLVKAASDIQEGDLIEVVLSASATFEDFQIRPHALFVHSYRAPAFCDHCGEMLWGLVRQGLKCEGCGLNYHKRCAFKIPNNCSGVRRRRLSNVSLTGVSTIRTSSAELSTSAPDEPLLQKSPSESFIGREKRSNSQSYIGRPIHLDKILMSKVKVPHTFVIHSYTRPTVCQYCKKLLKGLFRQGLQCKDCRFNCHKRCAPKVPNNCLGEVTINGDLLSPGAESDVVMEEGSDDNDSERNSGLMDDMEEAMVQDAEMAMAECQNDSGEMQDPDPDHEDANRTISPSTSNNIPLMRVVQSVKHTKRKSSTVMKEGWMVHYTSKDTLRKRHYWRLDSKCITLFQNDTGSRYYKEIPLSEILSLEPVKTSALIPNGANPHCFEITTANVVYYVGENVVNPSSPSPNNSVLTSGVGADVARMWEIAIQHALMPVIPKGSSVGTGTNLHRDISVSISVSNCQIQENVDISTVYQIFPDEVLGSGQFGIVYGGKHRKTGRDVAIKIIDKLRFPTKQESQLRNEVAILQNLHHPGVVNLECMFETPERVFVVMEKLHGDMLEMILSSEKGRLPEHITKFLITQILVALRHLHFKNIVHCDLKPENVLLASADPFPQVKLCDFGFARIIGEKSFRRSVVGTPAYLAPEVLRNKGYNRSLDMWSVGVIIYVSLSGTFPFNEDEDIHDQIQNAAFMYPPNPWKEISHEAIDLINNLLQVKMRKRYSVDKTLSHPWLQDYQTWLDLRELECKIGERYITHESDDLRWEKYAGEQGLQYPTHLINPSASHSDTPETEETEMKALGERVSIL
Chain of Proto-oncogene tyrosine-protein kinase Src (P12931 2-536 limits assumed): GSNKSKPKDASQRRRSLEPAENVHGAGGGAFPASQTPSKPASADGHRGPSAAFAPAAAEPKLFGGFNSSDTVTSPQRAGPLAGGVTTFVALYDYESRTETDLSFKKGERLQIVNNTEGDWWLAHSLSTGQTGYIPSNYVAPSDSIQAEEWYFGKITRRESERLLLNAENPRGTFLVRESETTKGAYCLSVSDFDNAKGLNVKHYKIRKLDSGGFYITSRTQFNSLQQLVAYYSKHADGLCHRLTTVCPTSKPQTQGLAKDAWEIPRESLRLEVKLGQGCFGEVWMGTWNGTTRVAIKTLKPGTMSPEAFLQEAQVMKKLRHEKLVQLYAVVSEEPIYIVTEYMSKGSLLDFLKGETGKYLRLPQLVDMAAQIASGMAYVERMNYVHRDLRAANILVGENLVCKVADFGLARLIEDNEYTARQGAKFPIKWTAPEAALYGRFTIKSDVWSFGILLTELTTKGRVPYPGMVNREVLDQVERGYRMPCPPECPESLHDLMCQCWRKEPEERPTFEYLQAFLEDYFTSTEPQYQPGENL
Chain of Ribosomal protein S6 kinase alpha-1 (Q15418 whole entry): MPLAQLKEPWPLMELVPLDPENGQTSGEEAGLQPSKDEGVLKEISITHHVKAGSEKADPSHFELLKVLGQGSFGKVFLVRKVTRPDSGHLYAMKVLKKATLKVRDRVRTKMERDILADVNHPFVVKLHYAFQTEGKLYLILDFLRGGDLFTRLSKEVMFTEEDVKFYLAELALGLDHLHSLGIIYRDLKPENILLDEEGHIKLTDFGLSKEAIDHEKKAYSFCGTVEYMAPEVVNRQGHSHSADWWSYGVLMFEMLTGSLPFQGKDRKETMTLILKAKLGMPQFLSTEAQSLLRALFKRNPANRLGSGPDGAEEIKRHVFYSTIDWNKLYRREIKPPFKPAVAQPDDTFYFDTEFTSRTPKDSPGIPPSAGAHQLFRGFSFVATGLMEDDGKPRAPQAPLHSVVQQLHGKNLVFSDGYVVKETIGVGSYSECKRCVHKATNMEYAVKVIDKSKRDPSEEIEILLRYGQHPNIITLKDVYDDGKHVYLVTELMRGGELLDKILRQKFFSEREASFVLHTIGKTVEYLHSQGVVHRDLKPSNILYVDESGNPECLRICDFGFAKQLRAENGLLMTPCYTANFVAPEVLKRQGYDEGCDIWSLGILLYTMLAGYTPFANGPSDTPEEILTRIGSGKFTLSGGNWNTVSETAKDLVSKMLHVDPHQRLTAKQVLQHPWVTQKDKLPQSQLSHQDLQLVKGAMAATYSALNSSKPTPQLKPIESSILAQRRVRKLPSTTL
Chain of Serine/threonine-protein kinase Chk2 (O96017 whole entry): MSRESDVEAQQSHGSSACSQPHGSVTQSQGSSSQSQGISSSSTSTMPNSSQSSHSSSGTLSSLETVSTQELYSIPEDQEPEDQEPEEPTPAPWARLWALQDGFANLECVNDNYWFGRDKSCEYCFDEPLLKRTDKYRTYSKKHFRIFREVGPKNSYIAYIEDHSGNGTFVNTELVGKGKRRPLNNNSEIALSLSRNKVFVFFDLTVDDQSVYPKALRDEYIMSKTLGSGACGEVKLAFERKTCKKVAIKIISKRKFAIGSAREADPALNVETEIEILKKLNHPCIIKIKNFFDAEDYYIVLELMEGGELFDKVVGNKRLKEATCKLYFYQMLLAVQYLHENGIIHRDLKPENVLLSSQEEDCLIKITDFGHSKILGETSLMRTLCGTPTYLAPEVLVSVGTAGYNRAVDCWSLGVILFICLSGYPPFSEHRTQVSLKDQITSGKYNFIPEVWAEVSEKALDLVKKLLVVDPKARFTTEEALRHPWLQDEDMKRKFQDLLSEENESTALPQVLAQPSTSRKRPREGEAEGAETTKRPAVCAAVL
Chain of Protein kinase C theta type (Q04759 whole entry): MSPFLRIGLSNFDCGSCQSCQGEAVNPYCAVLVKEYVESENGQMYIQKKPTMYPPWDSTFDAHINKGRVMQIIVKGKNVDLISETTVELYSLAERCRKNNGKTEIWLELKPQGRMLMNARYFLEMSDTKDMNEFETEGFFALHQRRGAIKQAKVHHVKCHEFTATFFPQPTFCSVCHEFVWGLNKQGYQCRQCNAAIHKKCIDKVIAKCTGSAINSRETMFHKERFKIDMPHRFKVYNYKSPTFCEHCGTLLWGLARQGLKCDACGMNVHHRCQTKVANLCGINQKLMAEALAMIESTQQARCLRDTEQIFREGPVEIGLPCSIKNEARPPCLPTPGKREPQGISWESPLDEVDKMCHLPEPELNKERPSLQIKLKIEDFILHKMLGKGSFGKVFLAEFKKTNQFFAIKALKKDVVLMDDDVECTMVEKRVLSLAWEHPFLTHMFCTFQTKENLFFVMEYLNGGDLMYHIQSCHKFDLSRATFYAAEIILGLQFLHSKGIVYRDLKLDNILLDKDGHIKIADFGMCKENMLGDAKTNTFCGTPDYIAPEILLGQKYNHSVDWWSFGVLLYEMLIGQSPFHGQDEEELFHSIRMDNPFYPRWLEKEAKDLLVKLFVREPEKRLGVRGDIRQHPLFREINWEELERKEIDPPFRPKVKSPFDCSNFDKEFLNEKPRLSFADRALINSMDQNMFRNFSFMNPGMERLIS
Chain of Tumour suppressor p53/oncoprotein Mdm2 (P04637 whole entry, looked up, change not shown, the tested form may be a part): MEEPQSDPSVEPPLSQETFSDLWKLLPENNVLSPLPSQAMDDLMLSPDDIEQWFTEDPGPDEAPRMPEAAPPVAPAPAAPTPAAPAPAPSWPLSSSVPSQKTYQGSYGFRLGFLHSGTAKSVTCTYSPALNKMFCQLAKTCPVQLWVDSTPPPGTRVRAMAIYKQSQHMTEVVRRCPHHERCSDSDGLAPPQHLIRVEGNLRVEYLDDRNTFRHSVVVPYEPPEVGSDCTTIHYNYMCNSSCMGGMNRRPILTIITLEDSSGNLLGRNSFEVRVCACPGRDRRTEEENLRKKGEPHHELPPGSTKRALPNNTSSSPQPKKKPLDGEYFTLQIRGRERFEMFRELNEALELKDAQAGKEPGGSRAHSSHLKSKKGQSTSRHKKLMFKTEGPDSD
Chain of Tumour suppressor p53/oncoprotein Mdm2 (Q00987 whole entry, looked up, change not shown, the tested form may be a part): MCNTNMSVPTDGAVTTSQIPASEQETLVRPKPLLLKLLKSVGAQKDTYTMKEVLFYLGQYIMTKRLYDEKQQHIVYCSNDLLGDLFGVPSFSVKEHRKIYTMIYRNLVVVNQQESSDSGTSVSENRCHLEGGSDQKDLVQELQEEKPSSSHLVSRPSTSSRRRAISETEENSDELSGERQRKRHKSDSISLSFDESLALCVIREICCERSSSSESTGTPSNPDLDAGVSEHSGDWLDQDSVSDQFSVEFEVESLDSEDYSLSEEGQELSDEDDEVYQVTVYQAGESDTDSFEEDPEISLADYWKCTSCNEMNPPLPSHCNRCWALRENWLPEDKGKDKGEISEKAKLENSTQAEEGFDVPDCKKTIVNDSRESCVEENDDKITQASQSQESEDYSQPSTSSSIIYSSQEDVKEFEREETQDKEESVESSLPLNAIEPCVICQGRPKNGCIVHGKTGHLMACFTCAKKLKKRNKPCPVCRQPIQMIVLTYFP

Consider `Cc1nc(Nc2n[nH]c3c2CN(C(=O)N[C@H](CN(C)C)c2ccccc2)C3(C)C)c2sccc2n1` [PF-03758309], for which the concentration for half-maximal inhibition (IC50) (usually the concentration that inhibits the measured activity by half) in assay [1] stood at 13 nM; in assay [2] it was 46 nM; in the assay on HCC4006, 3.79 nM; in the assay on SW1990, 127 nM; in the assay on CFPAC-1, 1320 nM; in assay [5], 5.6 nM. Also, the IC50 in the assay on PaTu 8988t came out at 73 nM; in the assay with MDA-MB-453 it was 13.3 nM; in [11], 23.4 nM; in assay [13], 407 nM. Also, the Ki – broadly, a measure of affinity in units of concentration, obtained from inhibition or displacement – in assay [3] was 10 nM; in [7], 11 nM; in assay [10] it was 5 nM; in assay [12] it was 15 nM; in assay [14] it was 185 nM. In addition, in the assay on HCT-116 [4], the inhibition in vivo at 25 mg/kg is 33.8%. Besides, the inhibition in assay [6] and in assay [8] was 96% throughout. Moreover, the inhibition in vivo at 15 mg/kg in the assay with HCT-116 [9] was 79%. Moreover, in the assay with A549, the inhibition in vivo at 10 mg/kg amounted to 71%.
